Experimental data published in the array DNA melting data of Ke et al. (doi:10.1101/2024.01.08.574731).

Tests used:
[1] = melting temperature; fluorescence melt of hairpins on a sequencing array, two-state fit, raised by 9.35 °C to match UV melts; settings: sodium 0.088 M
Summary of the method: (§1)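 On a sequenced MiSeq flow cell, library hairpins with annealed Cy3 and quencher oligos were imaged for Cy3 fluorescence in 2.5 °C steps up to 60 °C, in 50 mM Na-HEPES pH 8.0, 25 mM NaCl. Normalisation used pre-quench Cy3 and control constructs. Bootstrapped two-state fits gave melting temperature and folding enthalpy, combined by inverse variance across four replicates and with fitted temperatures raised by 9.35 °C to match UV melts.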

[2] = folding enthalpy; higher = less favourable; fluorescence melt of hairpins on a sequencing array, two-state fit; settings: sodium 0.088 M
Summary of the method: as §1

Sequence	Tm [1] [°C]	folding enthalpy [2] [kJ/mol]
GATTTACGAAAGTAGATC (((.(((....))).)))	41.9	-123
GTGTATGGAAACATACAC (((((((....)))))))	57.2	-176
GTCGACGGAAACGTCGGC (.(((((....))))).)	64.8	-93.3
GCTAGAGCGAAAGCTAGC (((..(((....))))))	47.4	-90.7
GTGGTGTCGAAAGACCAC (((..(((....))))))	47.6	-70.4
GTGCCTGGAAACAAGCAC ((((.((....)).))))	42.7	-103
GGACCCGAAAGGGTTTCC ((((((....)))..)))	37.1	-33.7
GATTCCGGAAACAGAATC (((((.(....).)))))	32.1	-97.9
GATAGCGAAAGCTATATC ((((((....)))..)))	46.6	-59.9
GTATCACGAAAGTGGTAC (((.(((....))).)))	52.8	-117
GCGCAGCGAAAGCGACGC (((..((....))..)))	57.6	-66.2
GGTCTCCGAAAGGAAACC (((.(((....))).)))	45.5	-122
GCGAAGCGAAAGCGCCGC (((..((....))..)))	65.4	-75.1
CGCCCGGAAACGGTGGCG ((((((....)))..)))	54.9	-120
CGAACGGAAACGTTGTCG ((((((....)))..)))	36.3	-59
GTACGAGGAAACCCGTAC (((((.(....).)))))	46.5	-129
GCAGACGGAAACGTCCGC ((.((((....)))).))	52.6	-100
TGTGTGAAAACACA (((((....)))))	49	-83.6
GTTCTTGAAAAAGAAC ((((((....))))))	46.9	-143
GCATGGCGAAAGCTCTGC (((..((....))..)))	43.2	-75.4
GCCTGCGAAAGCATGGC ((((((....))).)))	65.8	-129
GTGTGAGGAAACTTGCAC (((..((....))..)))	35.1	-117
GCACTGCGAAAGCACAGC ((..(((....)))..))	29.2	-48.6

Sequence	Tm [1] [°C]	folding enthalpy [2] [kJ/mol]
GACGTGGGAAACCACGTC (((((((....)))))))	68.8	-155
GTCTGCCGAAAGGCCGAC (((.(((....))).)))	54.1	-107
GGGTGGGCGAAAGCCCCC (((..(((....))))))	54.5	-50.4
GATCTAGTACTAGATC ((((((....))))))	48.7	-215
GCTTTGCGAAAGCGAGGC ((.(.((....)).).))	49.7	-71.8
GATCCGGCATCGGATC ((((((....))))))	64.8	-190
GAAGAGAAATCTTC (((((....)))))	30.6	-45.4
GATCGCGGGTGCGATC ((((((....))))))	68.4	-144
GAGGAGGGAAACCTCCTC (((((((....)))))))	65.3	-140
GCAGTTTCGAAAGAATGC (((..(((....))))))	25.8	-52.1
GATCGTTGGGACGATC ((((((....))))))	59	-154
GATCACGGGGTGATC ((((((...))))))	60.3	-141
GCCGGAGGAAACTCCGAC (.(((((....))))).)	49.9	-54.6
GATCGTGATGACGATC ((((((....))))))	54.4	-158
GAGGACGAAAGTCACCTC ((((((....)))..)))	36.2	-54.1
GAGATTGGAAACAACCTC (((.(((....))).)))	32	-87.7
GATGCAGGAAACTGCACC (.(((((....))))).)	40.5	-53.1
GCTTCGCGAAAGCTGAGC (((..((....))..)))	45.5	-60.7
GCGAGTCCTCGC ((((....))))	56.2	-127
GCAGAAGGAAACTTCCGC ((.((((....)))).))	37.5	-86.3
GCGCAGCGAAAGCAGTGC ((.(.((....)).).))	54.4	-50.2
GCAAGAGCGAAAGCTTGC (((..(((....))))))	51.9	-95.5
GCACGACGAAAGTCTGC (((.(((....))))))	52.4	-87.2

Sequence	Tm [1] [°C]	folding enthalpy [2] [kJ/mol]
GCACGCGAAAGCGTTGC ((((((....))).)))	64.7	-74.5
GCGGATGGAAACATCTGC ((.((((....)))).))	54.4	-199
GCCATGGAAACATGGC ((((((....))))))	67.7	-142
GAGCAGCCGAAAGGCCTC (((..(((....))))))	31.7	-45.1
GGATACGAAAGTACATCC ((((((....)))..)))	34.5	-71.8
GTAGTGGGAAACCATTGC (.(.(((....))).).)	24.3	-43
GATCTCTGAAGAGATC ((((((....))))))	54.2	-147
GATCATGGAAACATGATC (((((((....)))))))	56.2	-148
CGTCCGGAAACGGGACG ((((((....))).)))	55.8	-127
GATCTTGTTAAGATC ((((((...))))))	45.8	-126
GATCGTACGTACGATC ((((((....))))))	57.9	-151
GCTACTGGAAACAGTAAC (.(((((....))))).)	31.5	-66.9
GCGACCGAAAGGTGTCGC ((((((....)))..)))	59	-149
GAGGAGCGAAAGCTTCTC (((.(((....))).)))	57.2	-139
GTGCACGAAAGTGCCAC ((((((....))).)))	54.5	-34.1
GATCTCAAGGGAGATC ((((((....))))))	50.8	-120
GATCCCTTTGGGATC ((((((...))))))	63.5	-170
GTCAACGAAAGTTTGAC ((((((....))).)))	46.9	-119
GAGAGTGGAAACGCTTTC ((.((.(....).)).))	27.3	-38.7
GGGTCGGGAAACCGGTCC ((..(((....)))..))	47.2	-119
GGCTATACGAAAGTAGCC (((..(((....))))))	48.7	-136
GGCCGGACGAAAGTCGCC (((..(((....))))))	50	-89.8
GTCTGTGGAAACATAGGC (.((.((....)).)).)	31.3	-68.7

Sequence	Tm [1] [°C]	folding enthalpy [2] [kJ/mol]
GGACGTGGAAACACATCC (((.(((....))).)))	41.1	-108
GTTAGGGAAACCTAAC ((((((....))))))	48.4	-129
CGACAACGGAAACGTTCG (((..(((....))))))	35.9	-59.7
GCGTCTCAACGC ((((....))))	56.6	-85.1
GGTCCTCGAAAGAGACC (((.(((....))))))	48.1	-131
GTGACTGGAAACGGTCAC (((((.(....).)))))	53.2	-207
CGCTCCCGGAAACGGGCG (((..(((....))))))	42.7	-64.1
GTTGACGAAAGTCTTAAC ((((((....)))..)))	28.1	-42
GCTAGGAAACTAGC (((((....)))))	50.8	-107
GCCTGGCGAAAGCTAAGC ((.(.((....)).).))	36.2	-42.8
GATCTGATAGCAGATC ((((((....))))))	46.8	-144
GATCCTCCGCAGGATC ((((((....))))))	44.6	-60.5
GCTATGCGAAAGCACAGC (((.(((....))).)))	48.7	-166
GATGGCGAAAGCCAATC ((((((....))).)))	50.7	-59
CGTCTTCGGAAACGAACG (((..(((....))))))	29.8	-47.2
GAAAGCGGAAACACTTTC (((((.(....).)))))	36.2	-125
GATTTCCGAAAGGAGATC (((.(((....))).)))	46.8	-143
GAACCAGGAAACTGGTCC (.(((((....))))).)	39.5	-52.6
GACAACGGAAACGCTGTC ((((.((....)).))))	45.6	-145
GATCCCTACAGGGATC ((((((....))))))	65.6	-151
GTAGGCGAAAGCCGTAC ((((((....))).)))	57.3	-54.4
GCGTAGCGAAAGCCATGC ((.(.((....)).).))	35.6	-30.2
GCAAGGCGAAAGCATCGC ((.(.((....)).).))	37.3	-60.2
